# In ChEMBL document CHEMBL3352373, “Design and synthesis of 21-alkynylaryl pregnenolone derivatives and evaluation of their anticancer activity” (Bioorg Med Chem, 2014):
# The source made the active and inactive calls. The rule behind the calls is not given here.
# Tests used:
# [1] = system: LNCaP; assay: Cytotoxic activity against human LNCAP cells after 24 hrs by MTT assay; format: functional, cell-based
# In short: (§1)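 MTT assay; log-phase cells seeded at 10^4 cells/well in DMEM, allowed to attach for 24 h at 37 °C, 5% CO2. Compounds dissolved in DMSO/water (1:1) and tested at 0.1–100 µM (1:2 serial dilutions), four replicates per condition. MTT at 0.5 mg/ml final added 4 h before end; dissolved in 0.1 N HCl/isopropanol, A545 read. Untreated cells as 100% growth, blank subtracted; IC50 as mean ± SD of 3–4 independent experiments.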
# [2] = system: A549; assay: Cytotoxic activity against human A549 cells after 24 hrs by MTT assay; format: functional, cell-based; settings: A549, 24 h; in short: as §1
# [3] = system: MCF7; assay: Cytotoxic activity against human MCF7 cells after 24 hrs by MTT assay; format: functional, cell-based; settings: MCF7, 24 h; in short: as §1
# [4] = system: HeLa; assay: Cytotoxic activity against human HeLa cells after 24 hrs by MTT assay; format: functional, cell-based; in short: as §1
# [5] = system: A-431; assay: Cytotoxic activity against human A431 cells after 24 hrs by MTT assay; format: functional, cell-based; settings: A-431, 24 h; in short: as §1
# [6] = system: HepG2; assay: Cytotoxic activity against human HepG2 cells after 24 hrs by MTT assay; format: functional, cell-based; settings: HepG2, 24 h; in short: as §1
# [7] = system: HT-29; assay: Cytotoxic activity against human HT-29 cells after 24 hrs by MTT assay; format: functional, cell-based; settings: HT-29, 24 h; in short: as §1
# [8] = system: LNCaP; assay: Cytotoxic activity against human LNCAP cells after 48 hrs by MTT assay; format: functional, cell-based; in short: as §1
# [9] = system: A549; assay: Cytotoxic activity against human A549 cells after 48 hrs by MTT assay; format: functional, cell-based; settings: A549, 48 h; in short: as §1
# [10] = system: MCF7; assay: Cytotoxic activity against human MCF7 cells after 48 hrs by MTT assay; format: functional, cell-based; settings: MCF7, 48 h; in short: as §1
# [11] = system: HeLa; assay: Cytotoxic activity against human HeLa cells after 48 hrs by MTT assay; format: functional, cell-based; in short: as §1
# [12] = system: A-431; assay: Cytotoxic activity against human A431 cells after 48 hrs by MTT assay; format: functional, cell-based; settings: A-431, 48 h; in short: as §1
# [13] = system: HepG2; assay: Cytotoxic activity against human HepG2 cells after 48 hrs by MTT assay; format: functional, cell-based; settings: HepG2, 48 h; in short: as §1
# [14] = system: HT-29; assay: Cytotoxic activity against human HT-29 cells after 48 hrs by MTT assay; format: functional, cell-based; settings: HT-29, 48 h; in short: as §1
# [15] = system: HeLa; assay: Cytotoxic activity against human HeLa cells assessed as cell viability at 10 uM after 24 hrs by trypan blue exclusion method; format: functional; settings: read-out: Activity
# In short: (§2)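 Trypan blue exclusion after 24 h compound exposure. Medium collected, attached cells trypsinized and pooled with it, then centrifuged at 1200 rpm for 5 min. Pellet resuspended in PBS with 0.2% trypan blue. 200–300 cells counted per experiment in three separate experiments. Viability is the percentage of viable cells over total cells, taken as the mean.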
# [16] = system: LNCaP; assay: Cytotoxic activity against human LNCAP cells assessed as cell viability at 10 uM after 24 hrs by trypan blue exclusion method; format: functional; settings: read-out: Activity; in short: as §2
# [17] = system: A-431; assay: Cytotoxic activity against human A431 cells assessed as cell viability at 5 uM after 24 hrs by trypan blue exclusion method; format: functional; settings: A-431, 24 h, read-out: Activity; in short: as §2
# [18] = system: MCF7; assay: Cytotoxic activity against human MCF7 cells assessed as cell viability at 10 uM after 24 hrs by trypan blue exclusion method; format: functional; settings: MCF7, 24 h, read-out: Activity; in short: as §2
# [19] = Inhibition of PI3K/Akt signalling pathway in human LNCAP cells at cytotoxic IC50 after 24 hrs by immunoblot; format: cell-based
# In short: (§3)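 Cells dosed at their cytotoxic IC50 and lysed 24 h later (A431 also sampled over time) in ice-cold HEPES pH 7.5 buffer with phosphatase/protease inhibitors and 0.5% Triton X-100. 50 µg protein per lane on 10% SDS–PAGE, transferred to nitrocellulose, blocked in 5% milk/TBS-T. Probed overnight at 4 °C with anti-pAkt (Ser473; 1:1000) and β-actin loading control; HRP secondary, ECL detection. Untreated cells as control.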
# [20] = Inhibition of PI3K/Akt signalling pathway in human HeLa cells at cytotoxic IC50 after 24 hrs by immunoblot; format: cell-based; in short: as §3
# [21] = Inhibition of PI3K/Akt signalling pathway in human MCF7 cells at cytotoxic IC50 after 24 hrs by immunoblot; format: cell-based; in short: as §3
# [22] = Inhibition of PI3K/Akt signalling pathway in human A431 cells at cytotoxic IC50 after 24 hrs by immunoblot; format: cell-based; settings: A-431; in short: as §3
# [23] = Inhibition of PI3K/Akt signalling pathway in human A431 cells at cytotoxic IC50 after 2 to 24 hrs by immunoblot; format: cell-based; settings: A-431, TDE = time-dependent effect; in short: as §3
Structure (SMILES),IC50 [1] [µM],IC50 [2] [µM],IC50 [3] [µM],IC50 [4] [µM],IC50 [5] [µM],IC50 [6] [µM],IC50 [7] [µM],IC50 [8] [µM],IC50 [9] [µM],IC50 [10] [µM],IC50 [11] [µM],IC50 [12] [µM],IC50 [13] [µM],IC50 [14] [µM],viability at 10 µM [15] [%],viability at 10 µM [16] [%],viability at 5 µM [17] [%],viability at 10 µM [18] [%],inhibition [22],also measured
C[C@]12CC[C@H]3[C@@H](CC=C4C[C@@H](O)CC[C@@]43C)[C@@H]1CC[C@@H]2C(=O)C#Cc1ccccc1C(F)(F)F,7.9,15.8,13.5,13.8,4.21,38.4,24.6,5.44,6.3,4.42,3.85,1.78,12.6,9.87,70.8,0,0,18.9,Active,inhibition [19]: Active; inhibition [20]: Active; inhibition [21]: Active
Cc1cc(C#CC(=O)[C@H]2CC[C@H]3[C@@H]4CC=C5C[C@@H](O)CC[C@]5(C)[C@H]4CC[C@]23C)ccc1F,> 50,40.1,17.6,> 50,> 50,> 50,> 50,38.4,28.2,11.3,> 50,> 50,> 50,26.7,,,,,,
C[C@]12CC[C@H]3[C@@H](CC=C4C[C@@H](O)CC[C@@]43C)[C@@H]1CC[C@@H]2C(=O)C#Cc1cccc(C(F)(F)F)c1,26.2,29.3,31.4,25.1,2.28,45.7,> 50,17.4,20.7,18.6,8.34,0.54,16.4,26.4,92.5,92.1,0,94.2,Active,inhibition [23]: tde
C#Cc1cccc(C#CC(=O)[C@H]2CC[C@H]3[C@@H]4CC=C5C[C@@H](O)CC[C@]5(C)[C@H]4CC[C@]23C)c1,19.1,> 50,11.2,> 50,4.85,42.6,> 50,16.9,20.2,5.15,> 50,1.52,17.9,> 50,93.2,90.3,0,0,Active,inhibition [21]: Active
COc1ccc(C#CC(=O)[C@H]2CC[C@H]3[C@@H]4CC=C5C[C@@H](O)CC[C@]5(C)[C@H]4CC[C@]23C)c(C)c1,41.7,44.3,44.1,> 50,44.1,> 50,48.4,30.8,30.5,18.8,23.6,13.7,45.7,22.7,,,,,,
C[C@]12CC[C@H]3[C@@H](CC=C4C[C@@H](O)CC[C@@]43C)[C@@H]1CC[C@@H]2C(=O)C#Cc1ccc(F)cc1,12.4,> 50,> 50,> 50,7.16,> 50,> 50,10.8,40.6,> 50,43.7,2.18,> 50,44.7,98.4,25.6,28.6,90.4,Active,
COc1ccc(C#CC(=O)[C@H]2CC[C@H]3[C@@H]4CC=C5C[C@@H](O)CC[C@]5(C)[C@H]4CC[C@]23C)cc1,> 50,> 50,> 50,> 50,> 50,> 50,> 50,47.6,> 50,> 50,26.7,> 50,> 50,> 50,,,,,,
C[C@]12CC[C@H]3[C@@H](CC=C4C[C@@H](O)CC[C@@]43C)[C@@H]1CC[C@@H]2C(=O)C#Cc1cccc(F)c1,14.7,> 50,28.4,21.4,> 50,> 50,> 50,9.48,24.9,14.7,6.44,45.3,> 50,28.6,,,,,,
C[C@]12CC[C@H](O)CC1=CC[C@@H]1[C@@H]2CC[C@]2(C)C(=O)CC[C@@H]12 [PRASTERONE],> 50,47.8,> 50,> 50,> 50,> 50,> 50,> 50,47.8,> 50,> 50,> 50,> 50,> 50,,,,,,
Cc1cc(C)c(C#CC(=O)[C@H]2CC[C@H]3[C@@H]4CC=C5C[C@@H](O)CC[C@]5(C)[C@H]4CC[C@]23C)cc1C,> 50,> 50,39,> 50,39.3,> 50,> 50,46.2,> 50,7.78,32.4,12.5,48.6,> 50,,,,,,
